Measured values reported in ChEMBL document CHEMBL1151442, “Genetic and phenotypic identification of fusidic acid-resistant mutants with the small-colony-variant phenotype in Staphylococcus aureus” (2007).
In brackets after ≈: the same amount, converted by molar mass.

Key:
Assay type in all cases: functional
Staphylococcus aureus [1] = assay: Antibacterial activity against kanamycin-resistant Staphylococcus aureus AH357 (SCV-29) harboring TAA stop codon at nucleotide 301 in rplF gene after 18 to 24 hrs by Etest strip assay
How it was run: (§1)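 SCVs of a Rifr 8325-4 derivative were selected on LA with KAN at 8, 16 or 24 μg/ml for 48 h at 37°C. They were purified at the same KAN level and screened on LA plus FA 1 μg/ml.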

Staphylococcus aureus [2] = assay: Antibacterial activity against kanamycin-resistant and fusidic acid-susceptible Staphylococcus aureus AH290 harboring duplication mutation at nucleotide 202-293 in rplF gene after 18 to 24 hrs by Etest strip assay
How it was run: (§2)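 Etest MIC: a single colony was suspended in 0.9% NaCl to 0.5 McFarland and swabbed over Mueller-Hinton agar. The strip was applied and plates were incubated at 37°C for 18 to 24 h until an SCV lawn grew.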

Staphylococcus aureus [3] = assay: Antibacterial activity against kanamycin-resistant Staphylococcus aureus AH367 (SCV-39) harboring Gly664Ser mutation in fusA gene after 18 to 24 hrs by Etest strip assay; how it was run: as §1
Staphylococcus aureus [4] = assay: Antibacterial activity against kanamycin-resistant Staphylococcus aureus AH340 (SCV-12) harboring Gly617Asp mutation in fusA gene after 18 to 24 hrs by Etest strip assay; how it was run: as §1
Staphylococcus aureus [5] = assay: Antibacterial activity against fusidic acid-resistant Staphylococcus aureus AH194 harboring Pro404Leu mutation in fusA gene after 18 to 24 hrs by Etest strip assay
How it was run: (§3)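 Mutants of lab strain 8325-4 were selected on LA with FA 2 μg/ml for 48 h at 37°C and purified on selective medium. For the MIC, one colony was suspended in 0.9% NaCl to 0.5 McFarland and swabbed onto Mueller-Hinton agar. An Etest strip was applied and plates were incubated at 37°C for 18–24 h until the lawn was evident.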

Staphylococcus aureus [6] = assay: Antibacterial activity against kanamycin-resistant Staphylococcus aureus AH392 (SCV-64) harboring -1 frameshift mutation at nucleotide 383 in rplF gene after 18 to 24 hrs by Etest strip assay; how it was run: as §2
Staphylococcus aureus [7] = assay: Antibacterial activity against fusidic acid-resistant Staphylococcus aureus AH198 harboring Gly452Ser mutation in fusA gene after 18 to 24 hrs by Etest strip assay; how it was run: as §3
Staphylococcus aureus [8] = assay: Antibacterial activity against kanamycin-resistant Staphylococcus aureus AH379 (SCV-51) harboring TAA stop codon at nucleotide 418 in rplF but gene after 18 to 24 hrs by Etest strip assay; how it was run: as §1
Staphylococcus aureus [9] = assay: Antibacterial activity against fusidic acid-resistant Staphylococcus aureus AH209 harboring deletion of nucleotide 404-427 in rplF gene after 18 to 24 hrs by Etest strip assay; how it was run: as §3
Staphylococcus aureus [10] = assay: Antibacterial activity against kanamycin-resistant Staphylococcus aureus AH334 (SCV-6) harboring Thr436Ile mutation in fusA gene after 18 to 24 hrs by Etest strip assay; how it was run: as §1
Staphylococcus aureus [11] = assay: Antibacterial activity against kanamycin-resistant Staphylococcus aureus AH348 (SCV-20) harboring TGA stop codon at nucleotide 244 in rplF gene after 18 to 24 hrs by Etest strip assay; how it was run: as §1
Staphylococcus aureus [12] = assay: Antibacterial activity against kanamycin-resistant and fusidic acid-susceptible Staphylococcus aureus AH292 harboring Gly664Val mutation in fusA gene after 18 to 24 hrs by Etest strip assay; how it was run: as §2
Staphylococcus aureus [13] = assay: Antibacterial activity against fusidic acid-resistant Staphylococcus aureus AH206 harboring Arg464Ser mutation in fusA gene after 18 to 24 hrs by Etest strip assay; how it was run: as §3
Staphylococcus aureus [14] = assay: Antibacterial activity against kanamycin-resistant Staphylococcus aureus AH333 (SCV-5) harboring TAA stop codon at nucleotide 249 in rplF but gene after 18 to 24 hrs by Etest strip assay; how it was run: as §1
Staphylococcus aureus [15] = assay: Antibacterial activity against kanamycin-resistant Staphylococcus aureus AH346 (SCV-18) harboring -1 frameshift mutation at nucleotide 238 in rplF gene after 18 to 24 hrs by Etest strip assay; how it was run: as §1
Staphylococcus aureus [16] = assay: Antibacterial activity against kanamycin-resistant Staphylococcus aureus AH383 (SCV-55) harboring TAA stop codon at nucleotide 139 in rplF gene after 18 to 24 hrs by Etest strip assay; how it was run: as §1
Staphylococcus aureus [17] = assay: Antibacterial activity against kanamycin-resistant Staphylococcus aureus AH338 (SCV-10) harboring Arg464Cys mutation in fusA gene after 18 to 24 hrs by Etest strip assay; how it was run: as §1
Staphylococcus aureus [18] = assay: Ratio of MIC for kanamycin-resistant Staphylococcus aureus harboring mutations in FusA gene to MIC for wild type kanamycin-susceptible Staphylococcus aureus AH001
Staphylococcus aureus [19] = assay: Antibacterial activity against kanamycin-resistant and fusidic acid-susceptible Staphylococcus aureus AH422 harboring +2 frameshift mutation at nucleotide 222 in rplF gene after 18 to 24 hrs by Etest strip assay; how it was run: as §2
Staphylococcus aureus [20] = assay: Antibacterial activity against kanamycin-resistant Staphylococcus aureus AH351 (SCV-23) harboring -4 frameshift mutation at nucleotide 45-48 in rplF gene after 18 to 24 hrs by Etest strip assay; how it was run: as §1
Staphylococcus aureus [21] = assay: Antibacterial activity against kanamycin-resistant and fusidic acid-susceptible wild type Staphylococcus aureus 8325-4 […] after 18 to 24 hrs by Etest strip assay; how it was run: as §2
Staphylococcus aureus [22] = assay: Antibacterial activity against fusidic acid-resistant Staphylococcus aureus AH197 harboring Leu456Phe mutation in fusA gene after 18 to 24 hrs by Etest strip assay; how it was run: as §3
Staphylococcus aureus [23] = assay: Antibacterial activity against kanamycin-resistant Staphylococcus aureus AH386 (SCV-58) harboring -1 frameshift mutation at nucleotide 90 in rplF gene after 18 to 24 hrs by Etest strip assay; how it was run: as §1
Staphylococcus aureus [24] = assay: Antibacterial activity against kanamycin-resistant Staphylococcus aureus AH364 (SCV-36) harboring Asp434Asn mutation in fusA gene after 18 to 24 hrs by Etest strip assay; how it was run: as §1
Staphylococcus aureus [25] = assay: Antibacterial activity against fusidic acid-resistant Staphylococcus aureus AH193 harboring TAA stop codon at nucleotide 299 in rplF gene after 18 to 24 hrs by Etest strip assay; how it was run: as §3
Staphylococcus aureus [26] = assay: Antibacterial activity against kanamycin-resistant and fusidic acid-susceptible Staphylococcus aureus AH420 harboring deletion of nucleotide 72-80 in rplF gene after 18 to 24 hrs by Etest strip assay; how it was run: as §2
Staphylococcus aureus [27] = assay: Antibacterial activity against kanamycin-resistant Staphylococcus aureus AH349 (SCV-21) harboring -1 frameshift mutation at nucleotide 404 in rplF gene after 18 to 24 hrs by Etest strip assay; how it was run: as §1
Staphylococcus aureus [28] = assay: Antibacterial activity against fusidic acid-susceptible wild type Staphylococcus aureus 8325-4 after 18 to 24 hrs by Etest strip assay
How it was run: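 The inoculum was a single colony suspended in 0.9% NaCl to 0.5 McFarland and swabbed over a Mueller-Hinton agar plate. An Etest gradient strip was then applied, and the plate was incubated at 37°C for 18 to 24 h until lawn growth was evident. MIC was read from the strip following the manufacturer's instructions.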

Staphylococcus aureus [29] = assay: Antibacterial activity against fusidic acid-resistant Staphylococcus aureus AH188 harboring Gly664Ser mutation in fusA gene after 18 to 24 hrs by Etest strip assay; how it was run: as §3
Staphylococcus aureus [30] = assay: Antibacterial activity against kanamycin-resistant and fusidic acid-susceptible Staphylococcus aureus AH417 harboring -1 frameshift mutation at nucleotide 422 in rplF gene after 18 to 24 hrs by Etest strip assay; how it was run: as §2
Staphylococcus aureus [31] = assay: Ratio of MIC for kanamycin-resistant Staphylococcus aureus harboring mutations in FusE gene to MIC for wild type kanamycin-susceptible Staphylococcus aureus AH001

Row | SMILES | MIC (Staphylococcus aureus [1]) [µg/mL] | MIC (Staphylococcus aureus [2]) [µg/mL] | MIC (Staphylococcus aureus [3]) [µg/mL] | MIC (Staphylococcus aureus [4]) [µg/mL] | MIC (Staphylococcus aureus [5]) [µg/mL] | MIC (Staphylococcus aureus [6]) [µg/mL] | MIC (Staphylococcus aureus [7]) [µg/mL] | MIC (Staphylococcus aureus [8]) [µg/mL] | MIC (Staphylococcus aureus [9]) [µg/mL] | MIC (Staphylococcus aureus [10]) [µg/mL] | MIC (Staphylococcus aureus [11]) [µg/mL] | MIC (Staphylococcus aureus [12]) [µg/mL] | MIC (Staphylococcus aureus [13]) [µg/mL] | MIC (Staphylococcus aureus [14]) [µg/mL] | MIC (Staphylococcus aureus [15]) [µg/mL] | MIC (Staphylococcus aureus [16]) [µg/mL] | MIC (Staphylococcus aureus [17]) [µg/mL] | fold change (FC) (Staphylococcus aureus [18]) | MIC (Staphylococcus aureus [19]) [µg/mL] | MIC (Staphylococcus aureus [20]) [µg/mL] | further results
1 | CC(=O)O[C@H]1C[C@@]2(C)[C@@H](C[C@@H](O)[C@H]3[C@@]4(C)CC[C@@H](O)[C@@H](C)[C@@H]4CC[C@@]32C)/C1=C(\CCC=C(C)C)C(=O)O [FUSIDIC ACID] | 12 (≈ 23.2 µM) | 8 (≈ 15.5 µM) | 12 (≈ 23.2 µM) | 4 (≈ 7.74 µM) | 4 (≈ 7.74 µM) | 4 | 32 (≈ 61.9 µM) | 6 (≈ 11.6 µM) | 4 (≈ 7.74 µM) | 48 (≈ 92.9 µM) | 8 (≈ 15.5 µM) | 6 (≈ 11.6 µM) | 6 (≈ 11.6 µM) | 12 (≈ 23.2 µM) | 8 | 16 (≈ 31 µM) | 2 (≈ 3.87 µM) | 32 | 12 | 16 | MIC (Staphylococcus aureus [21]): 0.047 µg/mL (≈ 0.091 µM); MIC (Staphylococcus aureus [22]): 4 µg/mL (≈ 7.74 µM); MIC (Staphylococcus aureus [23]): 24 µg/mL; MIC (Staphylococcus aureus [24]): 256 µg/mL (≈ 495 µM); MIC (Staphylococcus aureus [25]): 4 µg/mL (≈ 7.74 µM); MIC (Staphylococcus aureus [26]): 12 µg/mL (≈ 23.2 µM); MIC (Staphylococcus aureus [27]): 4 µg/mL; MIC (Staphylococcus aureus [28]): 0.125 µg/mL (≈ 0.242 µM); MIC (Staphylococcus aureus [29]): 4 µg/mL (≈ 7.74 µM); MIC (Staphylococcus aureus [30]): 24 µg/mL; fold change (FC) (Staphylococcus aureus [31]): 32
2 | NC[C@H]1O[C@H](O[C@H]2[C@H](O)[C@@H](O[C@H]3O[C@H](CO)[C@@H](O)[C@H](N)[C@H]3O)[C@H](N)C[C@@H]2N)[C@H](O)[C@@H](O)[C@@H]1O [KANAMYCIN] | 96 (≈ 198 µM) | 256 (≈ 528 µM) | 12 (≈ 24.8 µM) | 12 (≈ 24.8 µM) | 2 (≈ 4.13 µM) | 12 | 4 (≈ 8.26 µM) | 12 (≈ 24.8 µM) | 8 (≈ 16.5 µM) | 128 (≈ 264 µM) | 8 (≈ 16.5 µM) | 32 (≈ 66 µM) | 6 (≈ 12.4 µM) | 8 (≈ 16.5 µM) | 8 | 96 (≈ 198 µM) | 48 (≈ 99.1 µM) | 3 | 128 | 64 | MIC (Staphylococcus aureus [21]): 2 µg/mL (≈ 4.13 µM); MIC (Staphylococcus aureus [22]): 6 µg/mL (≈ 12.4 µM); MIC (Staphylococcus aureus [23]): 256 µg/mL; MIC (Staphylococcus aureus [24]): 8 µg/mL (≈ 16.5 µM); MIC (Staphylococcus aureus [25]): 8 µg/mL (≈ 16.5 µM); MIC (Staphylococcus aureus [26]): 256 µg/mL (≈ 528 µM); MIC (Staphylococcus aureus [27]): 16 µg/mL; MIC (Staphylococcus aureus [28]): 1.5 µg/mL (≈ 3.1 µM); MIC (Staphylococcus aureus [29]): 24 µg/mL (≈ 49.5 µM); MIC (Staphylococcus aureus [30]): 256 µg/mL; fold change (FC) (Staphylococcus aureus [31]): 3
3 | CN[C@@H]1[C@H](O[C@H]2[C@H](O[C@H]3[C@H](O)[C@@H](O)[C@H](N=C(N)N)[C@@H](O)[C@@H]3N=C(N)N)O[C@@H](C)[C@]2(O)C=O)O[C@@H](CO)[C@H](O)[C@H]1O [STREPTOMYCIN] | 256 (≈ 440 µM) | 64 (≈ 110 µM) | 16 (≈ 27.5 µM) | 24 (≈ 41.3 µM) | 8 (≈ 13.8 µM) | 16 | 6 (≈ 10.3 µM) | 16 (≈ 27.5 µM) | 16 (≈ 27.5 µM) | 192 (≈ 330 µM) | 16 (≈ 27.5 µM) | 16 (≈ 27.5 µM) | 8 (≈ 13.8 µM) | 24 (≈ 41.3 µM) | 24 | 192 (≈ 330 µM) | 24 (≈ 41.3 µM) | 3 | 32 | 256 | MIC (Staphylococcus aureus [21]): 6 µg/mL (≈ 10.3 µM); MIC (Staphylococcus aureus [22]): 8 µg/mL (≈ 13.8 µM); MIC (Staphylococcus aureus [23]): 96 µg/mL; MIC (Staphylococcus aureus [24]): 24 µg/mL (≈ 41.3 µM); MIC (Staphylococcus aureus [25]): 24 µg/mL (≈ 41.3 µM); MIC (Staphylococcus aureus [26]): 256 µg/mL (≈ 440 µM); MIC (Staphylococcus aureus [27]): 64 µg/mL; MIC (Staphylococcus aureus [28]): 3 µg/mL (≈ 5.16 µM); MIC (Staphylococcus aureus [29]): 16 µg/mL (≈ 27.5 µM); MIC (Staphylococcus aureus [30]): 256 µg/mL; fold change (FC) (Staphylococcus aureus [31]): 3
